Measurements from ChEMBL document CHEMBL1130115 (J Med Chem, 1997).
Each block holds one molecule with its values, some of them ahead of it.

Columns and labels:
[1] = molecular target: T1, Adenosine receptor A1 (Rattus norvegicus) (UniProt P25099); assay: Displacement of specific [3H](R)-PIA binding at Adenosine A1 receptor from rat brain membranes at the concentration of 10e-4 M; type: cell membranes; conditions: Membrane
T1 sequence (whole entry): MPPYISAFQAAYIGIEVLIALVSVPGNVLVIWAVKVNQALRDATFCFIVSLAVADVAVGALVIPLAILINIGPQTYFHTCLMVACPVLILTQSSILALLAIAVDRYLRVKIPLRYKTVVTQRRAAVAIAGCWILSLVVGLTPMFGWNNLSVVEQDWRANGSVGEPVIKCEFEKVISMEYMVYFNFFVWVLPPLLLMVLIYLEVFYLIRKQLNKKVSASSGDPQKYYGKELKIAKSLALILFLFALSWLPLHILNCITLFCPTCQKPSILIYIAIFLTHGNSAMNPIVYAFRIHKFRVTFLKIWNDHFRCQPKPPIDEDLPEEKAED
How it was run: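 [3H](R)-PIA binding to rat cerebral cortex membranes with adenosine deaminase (3 units/mL) present in preparation, 30 min 30 °C preincubation and incubation. Result given as % of specific binding displaced at 10^-4 M.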

[2] = molecular target: Adenosine receptor A2a (Rattus norvegicus) (UniProt P30543); assay: Displacement of specific [3H]-CGS- 21680 binding at Adenosine A2A receptor in rat striatal membranes at the concentration of 10e-4 M; type: cell membranes; conditions: Membrane
How it was run: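 [3H]CGS 21680 binding to rat striatal membranes, with adenosine deaminase (3 units/mL) during preparation, 30 min 30 °C preincubation and incubation. Reported as % of specific binding displaced at 10^-4 M.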

[3] = molecular target: T2, Adenosine receptor A3 (Homo sapiens) (UniProt P0DMS8); assay: Displacement of [125I]AB-MECA binding at human Adenosine A3 receptor at 10e-7 M
T2 sequence (whole entry): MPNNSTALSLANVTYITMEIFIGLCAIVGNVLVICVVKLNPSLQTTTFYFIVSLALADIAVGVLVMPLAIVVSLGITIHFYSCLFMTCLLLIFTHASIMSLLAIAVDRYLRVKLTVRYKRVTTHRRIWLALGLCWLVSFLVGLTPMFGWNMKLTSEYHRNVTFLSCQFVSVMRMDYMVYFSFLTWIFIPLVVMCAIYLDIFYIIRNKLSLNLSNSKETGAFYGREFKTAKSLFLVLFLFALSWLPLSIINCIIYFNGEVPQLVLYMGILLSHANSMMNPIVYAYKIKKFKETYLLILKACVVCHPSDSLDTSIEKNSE
How it was run: (§1)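 Nonspecific binding defined with 100 µM (R)-PIA. Compounds dissolved in DMSO, ≤2% in assay. Stopped by rapid filtration over GF/B filters with three buffer rinses; result given as % specific binding displaced at the stated concentration.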

[4] = molecular target: T1, Adenosine receptor A1 (Rattus norvegicus); assay: Displacement of specific [3H](R)-PIA binding at Adenosine A1 receptor from rat brain membranes; type: cell membranes; set-up: concentration or dose not given beside the values; conditions: Membrane; concentration not given here
[5] = molecular target: Adenosine receptor A2a (Rattus norvegicus) (UniProt P30543); assay: Displacement of specific [3H]-CGS- 21680 binding at adenosine A2A receptor in rat striatal membranes.; type: cell membranes; set-up: concentration or dose not given beside the values; conditions: Membrane; concentration not given here
Adenosine receptor A2a = Adenosine receptor A2a (Rattus norvegicus, UniProt P30543); assay: Displacement of specific [3H]-CGS- 21680 binding at Adenosine A2A receptor in rat striatal membranes.; type: cell membranes, Membrane
Adenosine receptor A1 = molecular target: T3, Adenosine receptor A1 (Rattus norvegicus, UniProt P25099); assay: Displacement of specific [3H](R)-PIA binding at adenosine A1 receptor from rat brain membranes.; type: cell membranes, Membrane
T3 sequence (P25099 whole entry): T1 sequence (whole entry)

Adenosine receptor A3 = molecular target: T4, Adenosine receptor A3 (Homo sapiens, UniProt P0DMS8); assay: Displacement of specific [125I]AB-MECA binding at human adenosine A3 receptor.
T4 sequence (P0DMS8 whole entry): T2 sequence (whole entry)

Homo sapiens = organism: Homo sapiens; assay: Selectivity ratio measured as the Ki value of rat A1 receptor to that of hA3 receptor.
[6] = molecular target: T2, Adenosine receptor A3 (Homo sapiens); assay: Displacement of [125I]AB-MECA binding at human Adenosine A3 receptor at 10e-5 M; how it was run: as §1

Chain of Adenosine receptor A2a (Rattus norvegicus) (P30543 whole entry): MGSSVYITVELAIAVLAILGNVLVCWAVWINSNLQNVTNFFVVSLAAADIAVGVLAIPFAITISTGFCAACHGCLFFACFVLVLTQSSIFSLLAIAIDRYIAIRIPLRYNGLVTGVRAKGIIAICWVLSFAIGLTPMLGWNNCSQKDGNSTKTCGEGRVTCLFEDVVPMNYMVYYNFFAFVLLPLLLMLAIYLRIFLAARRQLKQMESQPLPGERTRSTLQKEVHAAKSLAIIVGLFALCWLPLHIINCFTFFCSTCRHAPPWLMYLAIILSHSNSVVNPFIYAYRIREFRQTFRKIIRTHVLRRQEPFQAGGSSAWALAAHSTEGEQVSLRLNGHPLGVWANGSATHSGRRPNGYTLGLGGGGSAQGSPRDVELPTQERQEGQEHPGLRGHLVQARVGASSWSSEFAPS
Chain of Adenosine receptor A2a (P30543 whole entry): as above

SMILES: CCO/C(O)=C1\C(C)=NC(c2ccccc2)=C(C(=O)OCc2ccc(C(=O)NCCN)cc2)C1C#Cc1ccccc1 (centres undefined)
- Displacement [3]: < 10%
- inhibition [4]: 68%
- inhibition [5]: 39%

SMILES: CCO/C(O)=C1\C(CC)=NC(c2ccccc2)=C(C(=O)OCc2ccccc2)C1C#Cc1ccccc1 (centres undefined)
- inhibition [4]: 25%
- Displacement [2]: < 10%

SMILES: CCOC(=O)C1=C(c2ccccc2)N=C(C)/C(=C(/O)OCC)C1c1cccs1 (centres undefined)
- inhibition [5]: 36%

SMILES: Cc1ccc(-c2oc3ccc(Cl)cc3c(=O)c2Cl)c(OC(C)C)c1
- Ki (Adenosine receptor A2a): > 100 µM
- Ki (Adenosine receptor A1): 100 µM

SMILES: CCOC(=O)C1=C(C(F)(F)F)N=C(C)/C(=C(/O)OCC)C1C#Cc1ccccc1 (centres undefined)
- inhibition [5]: 25%

SMILES: CCO/C(O)=C1\C(C)=NC(c2ccccc2)=C(C(=O)OCc2ccc([N+](=O)[O-])cc2)C1C#Cc1ccccc1 (centres undefined)
- inhibition [4]: 29%
- Displacement [2]: < 10%

SMILES: COC(=O)C1=C2C=CN(C)C=C2c2nc(-c3ccccc3)nn2C1
- Ki (Adenosine receptor A3): 0.013 µM

SMILES: CCOCN1C(C)=C(C(=O)OCC)C(C#Cc2ccccc2)C(C(=O)O)=C1c1ccccc1 (centres undefined)
- Ki (Adenosine receptor A1): 19.1 µM
- inhibition [5]: 36%
- Ki (Adenosine receptor A3): > 100 µM

SMILES: CCCO/C(O)=C1\C(C)=NC(c2ccccc2)=C(C(=O)OCc2ccccc2)C1C#Cc1ccccc1 (centres undefined)
- inhibition [4]: 21%
- inhibition [5]: 16%

SMILES: CCOC(=O)C1=C(c2ccccc2)N=C(C)/C(=C(/O)OCC)C1c1ccncc1 (centres undefined)
- Ki (Adenosine receptor A2a): 44.7 µM

SMILES: CCOC(=O)C1=C(C)NC(C)=C(C(=O)OC)C1C#Cc1ccccc1 (centres undefined)
- Selectivity ratio (Homo sapiens): 5.7

SMILES: CCO/C(O)=C1\C(C)=NC(c2ccccc2)=C(C(=O)OCc2cc([N+](=O)[O-])cc([N+](=O)[O-])c2)C1C#Cc1ccccc1 (centres undefined)
- inhibition [4]: 20%
- inhibition [5]: 40%

SMILES: CCOC(=O)C1=C(c2ccccc2)N=C(C)/C(=C(/O)OCC)C1C#Cc1ccc([N+](=O)[O-])cc1 (centres undefined)
- inhibition [5]: 24%

SMILES: CCOC(=O)C1=C(c2ccccc2)N=C(C)/C(=C(/O)OCC)C1c1cccnc1 (centres undefined)
- inhibition [5]: 40%

SMILES: CCOC(=O)C1=C(c2ccccc2)N=C(C)/C(=C(/O)OCC)C1c1ccccc1 (centres undefined)
- Displacement [2]: < 10%

SMILES: CCOCN1C(C)=C(C(=O)OCC)C(C#Cc2ccccc2)C(C(=O)OCC[Si](C)(C)C)=C1c1ccccc1 (centres undefined)
- inhibition [4]: 13%
- inhibition [5]: 19%

SMILES: C=CCO/C(O)=C1\C(C)=NC(c2ccccc2)=C(C(=O)OCC)C1/C=C/c1ccc([N+](=O)[O-])cc1 (centres undefined)
- Displacement [1]: < 10%
- inhibition [5]: 15%

SMILES: CCOC(=O)C1=C(C)N=C(C)/C(=C(/O)OCC)C1c1cccs1 (centres undefined)
- inhibition [5]: 25%

SMILES: CCOC(=O)C1=C(c2ccccc2)N=C(C)/C(=C(/O)OCC)C1c1ccco1 (centres undefined)
- inhibition [5]: 45%

SMILES: CCO/C(O)=C1\C(C)=NC(c2ccccc2)=C(C(=O)OCc2cccc(I)c2)C1C#Cc1ccccc1 (centres undefined)
- inhibition [4]: 14%
- inhibition [5]: 19%

SMILES: CCOC(=O)C1=C(C)N(COC)C(c2ccccc2)=C(C(=O)OCC[Si](C)(C)C)C1C#Cc1ccccc1 (centres undefined)
- Displacement [1]: < 10%
- inhibition [5]: 27%

SMILES: CCOC(=O)C1=C(c2ccccc2)N=C(C)/C(=C(/O)OCC)C1c1ccccn1 (centres undefined)
- inhibition [5]: 25%

SMILES: CCOC(=O)C1=C(c2ccccc2)N=C(C)/C(=C(/O)OCC)C1c1cc2ccccc2o1 (centres undefined)
- Displacement [2]: < 10%

SMILES: CCO/C(O)=C1\C(C)=NC(c2ccccc2)=C(C(=O)OCc2ccc(C(=O)OCC(Cl)(Cl)Cl)cc2)C1C#Cc1ccccc1 (centres undefined)
- inhibition [4]: 33%
- inhibition [5]: 11%

SMILES: CCO/C(O)=C1\C(C)=NC(c2ccccc2)=C(C(=O)OCC(OC)c2ccccc2)C1C#Cc1ccccc1 (centres undefined)
- inhibition [5]: 33%

SMILES: CCNC(=O)C1=C(c2ccccc2)N(COCC)C(C)=C(C(=O)OCC)C1C#Cc1ccccc1 (centres undefined)
- inhibition [5]: 35%

SMILES: CCO/C(O)=C1\C(C)=NC(c2ccccc2)=C(C(=O)OCc2cccc([N+](=O)[O-])c2)C1C#Cc1ccccc1 (centres undefined)
- inhibition [4]: 28.2%
- Displacement [2]: < 10%

SMILES: CCO/C(O)=C1\C(C)=NC(c2ccccc2)=C(C(=O)OCc2ccc(C(F)(F)F)cc2)C1C#Cc1ccccc1 (centres undefined)
- inhibition [4]: 32%
- inhibition [5]: 15%

SMILES: CCOC(=O)C1=C(c2ccccc2)N=C(C)/C(=C(/O)OCC)C1/C=C/c1ccc(N)cc1 (centres undefined)
- inhibition [5]: 26%

SMILES: CCO/C(O)=C1\C(C)=NC(c2ccccc2)=C(C(=O)OCc2cc(C(F)(F)F)cc(C(F)(F)F)c2)C1C#Cc1ccccc1 (centres undefined)
- Displacement [1]: < 10%
- inhibition [5]: 29%

SMILES: CCOC(=O)C1=C(c2ccccc2)N=C(C)/C(=C(/O)OCC)C1C#Cc1cccc(C)c1 (centres undefined)
- inhibition [4]: 41%
- Displacement [2]: < 10%

The next lines start with the values.

- Displacement [1]: < 10%
- Displacement [2]: < 10%
SMILES: CCO/C(O)=C1\C(C)=NC(c2ccccc2)=C(C(=O)OCCCc2ccccc2)C1C#Cc1ccccc1 (centres undefined)

- inhibition [5]: 27%
SMILES: CCO/C(O)=C1\C(C)=NC(c2ccccc2)=C(C(=O)OC(C)(C)C)C1C#Cc1ccccc1 (centres undefined)

- inhibition [5]: 17%
SMILES: CCOC(=O)C1=C(c2ccccc2)NC(C)=C(C(C)=O)C1C#Cc1ccccc1 (centres undefined)

- inhibition [5]: 22%
SMILES: CCOC(=O)C1=C(c2ccccc2)N=C2CCCC(O)=C2C1C#Cc1ccccc1 (centres undefined)

- inhibition [5]: 20%
SMILES: CCOC(=O)C1=C(c2ccccc2)N=C(C)/C(=C(/O)OC(C)(C)C)C1C#Cc1ccccc1 (centres undefined)

- Ki (Adenosine receptor A2a): 5.15 µM
SMILES: CCOC(=O)C1=C(c2ccccc2)N=C(C)/C(=C(/O)SCC)C1C#Cc1ccccc1 (centres undefined)

- Displacement [2]: < 10%
SMILES: CCO/C(O)=C1\C(C)=NC(c2ccccc2)=C(C(=O)OCc2ccccc2)C1C#Cc1ccccc1 (centres undefined)

- inhibition [5]: 47%
SMILES: CCNC(=O)C1=C(c2ccccc2)N=C(C)/C(=C(/O)OCC)C1C#Cc1ccccc1 (centres undefined)

- Displacement [1]: < 10%
- Displacement [2]: < 10%
SMILES: CCO/C(O)=C1\C(C)=NC(c2ccccc2)=C(C(=O)OCCc2ccccc2)C1C#Cc1ccccc1 (centres undefined)

- inhibition [5]: 19%
SMILES: CCNC(=O)C1=C(C)NC(c2ccccc2)=C(C(=O)OCC)C1C#Cc1ccccc1 (centres undefined)

- Displacement [6]: < 10%
- inhibition [5]: 16%
SMILES: CCO/C(O)=C1\C(C)=NC(c2ccccc2)=C(C(=O)O)C1C#Cc1ccccc1 (centres undefined)

- Displacement [1]: < 10%
- inhibition [5]: 17%
SMILES: CCO/C(O)=C1\C(C)=NC(c2ccccc2)=C(C(=O)OCc2ccc(C)cc2)C1C#Cc1ccccc1 (centres undefined)

- inhibition [5]: 18%
SMILES: CCO/C(O)=C1\C(C)=NC(c2ccccc2)=C(C(=O)OCC[Si](C)(C)C)C1C#Cc1ccccc1 (centres undefined)

- inhibition [5]: 26%
SMILES: CCOC(=O)C1=C(c2ccccc2)N=C(C)/C(=C(/O)OCC)C1C#Cc1ccccc1 (centres undefined)

- inhibition [4]: 16%
- inhibition [5]: 13%
SMILES: CCO/C(O)=C1\C(C)=NC(c2ccccc2)=C(C(=O)OCc2ccccc2C)C1C#Cc1ccccc1 (centres undefined)

- inhibition [5]: 17%
SMILES: CCO/C(O)=C1\C(C)=NC(c2ccccc2)=C(C(=O)SCC)C1C#Cc1ccccc1 (centres undefined)

- Displacement [1]: < 10%
- inhibition [5]: 16%
SMILES: CCO/C(O)=C1\C(C)=NC(c2ccccc2)=C(C(=O)OCc2cccc(C)c2)C1C#Cc1ccccc1 (centres undefined)

- inhibition [4]: 24%
- Displacement [2]: < 10%
SMILES: CCOC(=O)C1=C(c2ccccc2)N=C(C)/C(=C(/O)OCc2ccccc2)C1C#Cc1ccccc1 (centres undefined)
